Test results reported in ChEMBL document CHEMBL1133631, “Synthesis of potent agonists of the D-myo-inositol 1,4, 5-trisphosphate receptor based on clustered disaccharide polyphosphate analogues of adenophostin A” (J Med Chem, 2000).

Assays:
[1] = Binding affinity was measured by equilibrium competing with [3H]IP3 (Inositol 1,4,5-trisphosphate receptor)
Method in brief: (§1)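 Membranes from livers of male Wistar rats were Percoll-purified. A 0.1 mg protein sample in 50 mM Tris, 1 mM EGTA, pH 8.3 was incubated 5 min at 4 °C with [³H]IP₃ (45 nCi, 40 Ci/mmol) and competing ligand. The incubation was stopped by centrifugation, and pellets were scintillation-counted. Parameters came from logistic fits. Nonspecific binding was 10–15%. Triplicate, means ± SEM.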

[2] = Hill coefficient for equilibrium binding was evaluated (Inositol 1,4,5-trisphosphate receptor); method in brief: as §1
[3] = Concentration response relationship was used to measure half-maximally effective agonist concentration.; assay type: functional
Method in brief: (§2)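 Saponin-permeabilized hepatocytes (10⁶ cells·mL⁻¹, 10 µg·mL⁻¹ saponin) loaded to steady state with ⁴⁵Ca²⁺ (20 µCi·mL⁻¹) for 5 min at 37 °C in cytosol-like medium (free Ca²⁺ 200 nM, 7.5 mM ATP, FCCP, PIPES pH 7.0). Cells diluted 5-fold into ATP-free medium with 1.25 µM thapsigargin; ligand added after 15 s, stores filtered 60 s later. Logistic fits gave maximal response, EC50 and Hill slope; means ± SEM.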

[4] = Ratio of EC50 and Kd; assay type: functional
[5] = Hill coefficient for [Ca2+] release was evaluated; assay type: functional; method in brief: as §2
[6] = tested on: IP3 receptor (Rattus norvegicus); test: [Ca2+] release with 10 uM was measured by non-specific binding method.
[7] = tested on: IP3 receptor (Rattus norvegicus); test: Concentration response relationship was fitted to logistic equations using kaleidagraph software from which maximal response was measured.
[8] = compound was tested and the Ratio of EC50 and Kd was found out.; assay type: functional
[9] = tested on: IP3 receptor (Rattus norvegicus); test: Maximal Ca+ release response was determined from permeabilized rat hepatocyte assay

Compound | Kd [1] [nM] | Hill slope [2] | EC50 [3] [nM] | Ratio [4] | IP3-sensitive Ca2+ stores [6] [%] | Ratio [8] | Hill slope [5] | Max response [7] [%] | Max response [9] [%]
O=P(O)(O)OC1[C@@H](OP(=O)(O)O)C(CO)O[C@@H](O[C@@H]2[C@H](OP(=O)(O)O)C(OCCCc3cc(CCCOC4O[C@H](CO)[C@H](O[C@@H]5OC(CO)[C@H](OP(=O)(O)O)C(OP(=O)(O)O)[C@@H]5O)[C@@H]4OP(=O)(O)O)c(CCCOC4O[C@H](CO)[C@H](O[C@@H]5OC(CO)[C@H](OP(=O)(O)O)C(OP(=O)(O)O)[C@@H]5O)[C@@H]4OP(=O)(O)O)cc3CCCOC3O[C@H](CO)[C@H](O[C@@H]4OC(CO)[C@H](OP(=O)(O)O)C(OP(=O)(O)O)[C@@H]4O)[C@@H]3OP(=O)(O)O)O[C@@H]2CO)[C@H]1O (stereo partly specified) | 4.3 | 1.04 | 161 | 37 | 101 | – | 2.1 | 42 | –
CCCOC1O[C@H](CO)[C@H](O[C@@H]2OC(CO)[C@H](OP(=O)(O)O)C(OP(=O)(O)O)[C@@H]2O)[C@@H]1OP(=O)(O)O (stereo partly specified) | 4.7 | 0.97 | 491 | – | 87 | 104 | 2.1 | – | 42
CO[C@@H]1O[C@H](CO)[C@@H](O[C@H]2O[C@@H](CO)[C@@H](OP(=O)(O)O)[C@H](OP(=O)(O)O)[C@@H]2O)[C@H]1OP(=O)(O)O | 4.4 | 0.99 | 484 | – | 89 | 110 | 3.4 | – | 33

These reach a lower Kd [1]. Values come first.

Kd [1] [nM] | Hill slope [2] | EC50 [3] [nM] | Ratio [4] | IP3-sensitive Ca2+ stores [6] [%] | Ratio [8] | Compound | Hill slope [5] | Max response [7] [%] | Max response [9] [%]
3.6 | 0.95 | 215 | 60 | 92 | – | O=P(O)(O)OC1[C@@H](OP(=O)(O)O)C(CO)O[C@@H](O[C@@H]2[C@H](OP(=O)(O)O)C(OCCCc3ccc(CCCOC4O[C@H](CO)[C@H](O[C@@H]5OC(CO)[C@H](OP(=O)(O)O)C(OP(=O)(O)O)[C@@H]5O)[C@@H]4OP(=O)(O)O)cc3)O[C@@H]2CO)[C@H]1O (stereo partly specified) | 2.2 | 31 | –
3.1 | 1.16 | 381 | – | 87 | 123 | O=P(O)(O)OC1[C@@H](OP(=O)(O)O)C(CO)O[C@@H](O[C@@H]2[C@H](OP(=O)(O)O)C(OCCCc3ccccc3)O[C@@H]2CO)[C@H]1O (stereo partly specified) | 3.9 | – | 34
1.7 | 0.88 | 201 | 120 | – | – | O=P(O)(O)OC1[C@@H](OP(=O)(O)O)C(O)C(O)[C@@H](OP(=O)(O)O)[C@H]1O (stereo partly specified) | 2.9 | 32 | –
